Consider eight molecules from ChEMBL document CHEMBL4364334, “Synthesis, biological evaluation and molecular modeling of novel selective COX-2 inhibitors: sulfide, sulfoxide, and sulfone derivatives of 1,5-diarylpyrrol-3-substituted scaffold” (Bioorg Med Chem, 2019).

Test [1] has as its target T1, Prostaglandin G/H synthase 1 (Mus musculus, UniProt P22437).
T1 sequence (P22437 whole entry): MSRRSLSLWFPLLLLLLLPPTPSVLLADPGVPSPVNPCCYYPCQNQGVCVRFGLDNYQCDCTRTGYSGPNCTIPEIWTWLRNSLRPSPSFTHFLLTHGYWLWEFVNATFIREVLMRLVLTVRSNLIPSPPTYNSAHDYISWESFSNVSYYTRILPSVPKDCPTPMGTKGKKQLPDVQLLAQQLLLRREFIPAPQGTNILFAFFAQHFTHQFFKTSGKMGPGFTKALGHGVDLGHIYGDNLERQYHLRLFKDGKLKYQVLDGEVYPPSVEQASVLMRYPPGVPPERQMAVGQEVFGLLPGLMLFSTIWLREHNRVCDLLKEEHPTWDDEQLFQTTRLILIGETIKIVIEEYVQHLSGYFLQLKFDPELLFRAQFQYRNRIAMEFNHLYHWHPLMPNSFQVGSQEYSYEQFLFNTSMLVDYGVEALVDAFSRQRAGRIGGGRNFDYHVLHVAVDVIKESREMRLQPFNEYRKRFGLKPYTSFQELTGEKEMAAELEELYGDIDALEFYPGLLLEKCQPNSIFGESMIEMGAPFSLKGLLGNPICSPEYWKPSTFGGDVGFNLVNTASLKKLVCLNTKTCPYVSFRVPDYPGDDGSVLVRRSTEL
In words: Inhibition of COX-1 in mouse J774 cells assessed as inhibition of PEG2 production using arachidonic acid as substrate pretreated for 15 mins followed by substrate addition measured after 30 mins by radioimmuno assay. Type of test: cell-based. In short, it runs like this:
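Murine J774 macrophages were adhered 2 h at 37 °C in 5% CO2 and given fresh medium. They were pretreated 15 min with compound (10 µM; 0.1–1 µM when inhibition exceeded 50%), then incubated 30 min at 37 °C with 15 µM arachidonic acid. Supernatant PGE2 was measured by RIA. Values are means of 3 experiments of % inhibition versus control, with IC50 from a sigmoidal variable-slope fit.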

For test [2], the target named is T2, Prostaglandin G/H synthase 2 (Mus musculus, UniProt Q05769).
T2 sequence (Q05769 whole entry): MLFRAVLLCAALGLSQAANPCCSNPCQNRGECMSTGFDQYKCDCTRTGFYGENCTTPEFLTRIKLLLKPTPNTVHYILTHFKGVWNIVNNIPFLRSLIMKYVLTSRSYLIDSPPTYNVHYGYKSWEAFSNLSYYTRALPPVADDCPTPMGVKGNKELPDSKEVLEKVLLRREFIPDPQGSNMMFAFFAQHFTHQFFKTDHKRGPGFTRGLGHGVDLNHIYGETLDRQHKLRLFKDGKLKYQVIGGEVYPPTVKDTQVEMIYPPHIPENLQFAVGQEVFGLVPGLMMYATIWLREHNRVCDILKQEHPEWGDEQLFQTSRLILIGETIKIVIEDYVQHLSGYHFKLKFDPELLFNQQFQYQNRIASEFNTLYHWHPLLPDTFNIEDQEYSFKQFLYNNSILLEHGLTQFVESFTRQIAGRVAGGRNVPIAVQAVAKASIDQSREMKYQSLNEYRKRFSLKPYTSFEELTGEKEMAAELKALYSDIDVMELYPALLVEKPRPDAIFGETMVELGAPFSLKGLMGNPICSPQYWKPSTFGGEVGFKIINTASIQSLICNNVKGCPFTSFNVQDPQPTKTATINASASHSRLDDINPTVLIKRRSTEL
In words: Inhibition of COX-2 in LPS-induced mouse J774 cells assessed as inhibition of PEG2 production after 24 hrs by radioimmuno assay. The format is cell-based.

For test [3], the species on record is Mus musculus. The test can be described thus: Selectivity index, ratio of IC50 for inhibition of COX-1 in mouse J774 cells to IC50 for inhibition of COX-2 in LPS-induced mouse J774 cells. Type of test: cell-based.
Test [4] deals with Mus musculus. The test can be described thus: Antinociceptive activity in Swiss albino mouse model of acetic-acid-induced writhing assessed as inhibition of writhing numbers at 40 mg/kg, po measured starting 5 mins post acetic acid challenge for 10 mins (reference value: 30.5 +/- 3.7).
Test [5] has as its system Mus musculus. The test can be described thus: Antinociceptive activity in Swiss albino mouse model of acetic-acid-induced writhing assessed as inhibition of writhing numbers at 20 mg/kg, po measured starting 5 mins post acetic acid challenge for 10 mins (reference value: 30.5 +/- 3.7).
Test [6] has as its system Rattus norvegicus. The test can be described thus: Anti-inflammatory activity in rat assessed as effect on carrageenan-induced hyperalgesia by measuring paw pressure tolerance at 20 mg/kg, po administered as single dose preincubated with carrageenan for 4 hrs and followed by compound treatment and measured after 90 mins by paw-pressure test (reference value: 36.7 +/- 4 g). Type of test: functional.

Test [7] deals with Rattus norvegicus. In words: Anti-inflammatory activity in rat assessed as effect on carrageenan-induced hyperalgesia by measuring paw pressure tolerance at 20 mg/kg, po administered as single dose preincubated with carrageenan for 4 hrs and followed by compound treatment and measured after 30 mins by paw-pressure test (reference value: 33.9 +/- 3.7 g). Type of test: functional.

For test [8], the system named is Mus musculus. In words: Antinociceptive activity in Swiss albino mouse model of acetic-acid-induced writhing assessed as inhibition of writhing numbers at 10 mg/kg, po measured starting 5 mins post acetic acid challenge for 10 mins (reference value: 30.5 +/- 3.7).
The subject of test [9] is Rattus norvegicus. In words: Antiinflammatory activity in rat assessed as effect on carrageenan-induced paw edema by measuring paw volume at 20 mg/kg, po administered as single dose preincubated with carrageenan for 4 hrs and followed by compound treatment and measured after 30 mins by plethysmometer (reference value: 2.78 +/- 0.09 ml). Type of test: functional.
The test system of test [10] is Rattus norvegicus. The test can be described thus: Anti-inflammatory activity in rat assessed as effect on carrageenan-induced hyperalgesia by measuring paw pressure tolerance at 20 mg/kg, po administered as single dose preincubated with carrageenan for 4 hrs and followed by compound treatment and measured after 60 mins by paw-pressure test (reference value: 37.2 +/- 3.5 g). Type of test: functional.

Test [11] deals with Rattus norvegicus. The test can be described thus: Antiinflammatory activity in rat assessed as inhibition of carrageenan-induced paw edema by measuring paw volume at 20 mg/kg, po administered as single dose preincubated with carrageenan for 4 hrs and followed by compound treatment and measured after 1 hr by plethysmometer relative to untreated control. Type of test: functional.

Some results are limits rather than exact numbers.

As for `Cc1c(CCOCCO)cc(-c2ccc(S(C)(=O)=O)cc2)n1-c1ccc(F)cc1`, the IC50 in test [1] was > 10000 nM.
For `CCC[S+]([O-])CCc1cc(-c2ccc(S(C)(=O)=O)cc2)n(-c2ccccc2)c1C` (centres undefined), the IC50 in test [2] was 60 nM; in test [1] it was > 10000 nM. The Ratio IC50 in the test listed under Mus musculus [3] is > 167.
As for `CCCS(=O)(=O)CCc1cc(-c2ccc(S(C)(=O)=O)cc2)n(-c2ccccc2)c1C`, the half-inhibitory concentration (IC50) is 34 nM in test [2] and > 10000 nM in test [1]. Also, in the test filed under Mus musculus [3], the Ratio IC50 was > 294.
The corresponding values for `CCCS(=O)(=O)CCc1cc(-c2ccc(S(C)(=O)=O)cc2)n(-c2ccc(F)cc2)c1C` are 44 nM, > 10000 nM and > 227.
Consider `CCC[S+]([O-])CCc1cc(-c2ccc(S(C)(=O)=O)cc2)n(-c2ccc(F)cc2)c1C` (centres undefined), for which the Activity turned out to be 20.3 with Mus musculus [4]; 23.4 in the test with Mus musculus [5]; 38.2 g in the test on Rattus norvegicus [6]; 53.5 g in the test with Rattus norvegicus [7]; 28.8 in the test on Mus musculus [8]; 1.55 mL with Rattus norvegicus [9]. In addition, in the test with Rattus norvegicus [10], the Activity was 42.5 g. In addition, the figures for the 50% inhibitory concentration (IC50) in test [2] and in test [1] were 40 nM and > 10000 nM, respectively. In addition, in the test listed under Mus musculus [3], the Ratio IC50 was > 250. Moreover, the inhibition in vivo at 20 mg/kg with Rattus norvegicus [11] was 100%.
Regarding `CCCSCCc1cc(-c2ccc(S(C)(=O)=O)cc2)n(-c2ccc(F)cc2)c1C`, the Activity in the test with Mus musculus [4] turned out to be 15.9; in the test with Mus musculus [5], 17.4; in the test on Rattus norvegicus [6], 41.9 g; in the test on Rattus norvegicus [7], 57.3 g; in the test on Mus musculus [8], 28.7; in the test with Rattus norvegicus [9], 1.75 mL. Besides, in the test on Rattus norvegicus [10], the Activity is recorded as 50.4 g. Also, the values for the half-inhibitory concentration (IC50) in test [2] and in [1] were 11 nM and > 10000 nM, respectively. The Ratio IC50 in the test filed under Mus musculus [3] was > 909. Further, in the test on Rattus norvegicus [11], the inhibition in vivo at 20 mg/kg amounted to 100%.
`CCCSCCc1cc(-c2ccc(S(C)(=O)=O)cc2)n(-c2ccccc2)c1C`: the Activity in the test with Mus musculus [4] is 26.4; in the test with Mus musculus [5], 25.9; with Rattus norvegicus [6] it was 40.2 g; with Rattus norvegicus [7], 46 g; in the test on Mus musculus [8], 32.6; in the test on Rattus norvegicus [9], 1.69 mL. The Activity with Rattus norvegicus [10] was 40.3 g. Moreover, the results for the IC50 in [2] and in [1] were 14 nM and > 10000 nM, respectively. Moreover, the Ratio IC50 in the test filed under Mus musculus [3] was > 714. Also, in the test with Rattus norvegicus [11], the inhibition in vivo at 20 mg/kg came out at 100%.
Take `CCCSCCc1cc(-c2ccc(S(C)(=O)=O)cc2)n(-c2cccc(F)c2)c1C`: the Activity in the test with Mus musculus [4] is 23.7; with Mus musculus [5], 23.4; with Rattus norvegicus [6], 37.2 g; with Rattus norvegicus [7], 41.5 g; in the test on Mus musculus [8] it was 30.3; in the test on Rattus norvegicus [9], 1.74 mL. Further, the Activity in the test on Rattus norvegicus [10] is 38.8 g. For the same molecule, the concentration for half-maximal inhibition (IC50) in test [2] is 285 nM; in [1], > 10000 nM. In addition, the Ratio IC50 in the test listed under Mus musculus [3] was > 24. Besides, in the test on Rattus norvegicus [11], the inhibition in vivo at 20 mg/kg came to 100%.
